FXIa inh 1536 = inhibitors of human coagulation factor XIa | hit rate 0.14% among 220,000 | inhibition, % at 5 µM | purified FXIa, Boc-Glu-Ala-Arg-AMC fluorogenic substrate | P03951;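 active = inhibition of at least 40%; inactive = inhibition below 40%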;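 also: fluorescence of freed AMC excited at 355 nm; 0% = enzyme without compound and 100% = no enzyme blank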
FXIIa inh = blocks human coagulation factor XIIa protease activity; purified FXIIa, Boc-QGR-AMC fluorogenic substrate, 2 h; inhibition, % at 5 µM; P00748; hit rate 0.3% among 220,000; in the data active = inhibition above about 40%;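 also: 0% = enzyme with no compound and 100% = blank without enzyme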
KLK5 inh = blocks human kallikrein 5 protease activity | Q9Y337 | recombinant hK5, fluorogenic AMC substrate cleavage | inhibition, % at 5 µM | hit rate 0.59% among 210,000;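 active = inhibition of 40% or more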;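 also: 0% = enzyme controls without compound and 100% = no-enzyme blanks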
Target sequence (Q9Y337 67-293 limits assumed): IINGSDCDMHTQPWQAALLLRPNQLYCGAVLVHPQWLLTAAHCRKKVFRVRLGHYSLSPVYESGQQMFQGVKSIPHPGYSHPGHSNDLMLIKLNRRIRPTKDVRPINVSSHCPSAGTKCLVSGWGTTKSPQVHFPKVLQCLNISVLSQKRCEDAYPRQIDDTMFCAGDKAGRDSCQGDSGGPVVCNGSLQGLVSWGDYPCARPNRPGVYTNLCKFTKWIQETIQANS
thrombin 1536 = thrombin (human) inhibition | P00734 | alpha-thrombin, Boc-VPR-AMC fluorogenic substrate cleavage | inhibition, % at 5 µM | hit rate 0.26% among 220,000;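 active = inhibition at or above 40%; inactive = inhibition below 40%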;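 also: 0% = enzyme with no compound and 100% = wells without enzyme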
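signal = AMC fluorescence, 355/460 nm | material = human alpha-thrombin enzyme | control set = enzyme without compound as high, wells lacking enzyme as low | times = reaction at room temperature | read-out basis = percent inhibition scaled between no-compound controls and no-enzyme blanks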
m-calpain inh = calpain II (pig) inhibition; hit rate 0.37% among 220,000; inhibition, % at 16 µM; purified calpain II, fluorogenic peptide substrate, 30 min;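 active = inhibition above about 50%, limit read from the data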
* = called active by the depositor; . = no result shown. The list is not random: actives were taken first. Their share in the collection is about 1.4%.

SMILES	FXIa inh 1536	FXIIa inh	KLK5 inh	thrombin 1536	m-calpain inh
Cc1ccc(Sc2cnn(-c3ccccc3)c(=O)c2Cl)cc1	-0.3	5.5	8.1	0.6	34.9
CCOC(=O)C1(Cc2cccc(OC)c2)CCN(C2CCOCC2)CC1	-1.4	4.7	0.5	-5.4	-15.0
S=C(NCCN1CCOCC1)Nc1ccc(Cl)cc1	20.3	14.1	46.5*	20.1	14.5
Cc1c(C(=O)OCC(=O)Nc2c(C)n(C)n(-c3ccccc3)c2=O)cccc1[N+](=O)[O-]	-3.1	8.8	1.3	0.0	-9.9
CCC(=O)n1nc(-c2ccccc2)nc1NCc1ccccc1	0.3	9.4	-3.6	.	11.3
Cc1[nH]c2ccccc2c1C(=O)COC(=O)Cn1c(C)nc2ccccc21	39.4	31.8	51.7*	20.0	14.6
CCCC(=O)n1nc(-c2ccc(C)cc2)nc1NCc1ccco1	-2.3	3.0	.	57.7*	-11.8
CCC(CC)c1nnc(NC(=O)CCN2C(=O)c3ccccc3C2=O)s1	4.4	25.1	53.2*	27.2	13.9
C/C(=N\NC(=O)c1ccc(Br)cc1)c1cccc(NC(=O)c2cccnc2)c1	-2.5	2.1	-9.1	1.3	-23.3
O=C(CSc1nnnn1-c1ccc2c(c1)OCCO2)OC1CCCCC1	-6.9	0.0	-28.5	-2.9	71.2*
COCCOC(=O)C(C#N)c1nc2ccccc2nc1N1CCN(Cc2ccccc2)CC1 (configuration not stated)	1.9	9.3	4.3	-3.8	-52.7
Nc1nc(CCl)nc(Nc2ccc3ccccc3c2)n1	32.1	17.9	61.4*	1.1	-2.2
COCCNC(=O)c1nn(-c2cc(OC)cc(OC)c2)c(=O)c2ccccc12	15.2	18.1	66.3*	7.8	11.4
Cc1cc(-n2ccnc2)n2c(nc3ccccc32)c1C#N	13.8	106.1*	24.2	16.0	-132.4
CC(C)NC(=O)C1CCN(C2CCN(Cc3nc4ccccc4s3)CC2)CC1	-3.4	6.8	1.7	-10.6	-24.6
O=C(O)Cn1c(SCCOc2ccccc2)nc2ccccc21	-0.9	23.4	41.9*	3.9	15.3
CC1(C)C(=O)Nc2ccccc2N1C(=O)COc1ncnc2ccccc12	-1.7	-6.8	-34.9	-14.4	-10.2
O=S1(=O)C=C(SCc2ccc(Cl)c(Cl)c2)Nc2ccccc21	1.0	8.6	5.9	3.1	53.0*
O=C(Cc1ccc(Cl)cc1)Nc1ncc([N+](=O)[O-])s1	-3.2	1.5	-6.6	-12.8	77.2*
Cc1cc(C)cc(NC(=O)CSc2nnc(-c3ccccc3C)o2)c1	6.1	-5.3	53.5*	17.2	15.3
COCc1c(C(=O)OCc2nc(N)nc(Nc3ccccc3C)n2)oc2ccccc12	32.4	51.3*	4.5	-2.4	31.5
Nc1cccc2c1C(=O)N(C(=O)c1ccco1)C2=O	11.2	15.1	9.4	47.0*	-328.2
COc1cccc(/C=N/NC(=O)CCn2cnc3ccccc32)c1	-5.0	-3.5	-5.3	-6.5	19.3
Nc1c(-c2ccccc2)c(CSc2nc3ccccc3[nH]2)nn1-c1cccc(Cl)c1	11.4	18.0	23.8	20.8	-3.1
CC(=O)N/C(=C\c1ccccc1)C(=O)OCC(=O)N(C)C1CCCCC1	4.8	18.0	44.3*	10.1	24.0
SMILES	FXIa inh 1536	FXIIa inh	KLK5 inh	thrombin 1536	m-calpain inh
CCC(=O)n1nc(-c2ccc(OC)cc2)nc1NCc1cccs1	0.7	6.8	-4.8	88.9*	-16.2
O=C(Oc1ccc(Cl)c2cccnc12)N1CCCCC1	-2.8	9.9	-23.1	1.1	-6.0
OCCN(Cc1ccccc1)C(=S)Nc1ccc(F)cc1	-5.2	1.5	-7.6	-4.6	-13.9
CCn1nnnc1SCC(=O)Nc1ccc2c(c1)OCO2	7.2	16.6	-8.7	1.8	-19.9
O=C1OC(Nc2ncccn2)c2ccccc21 (configuration not stated)	8.3	106.1*	41.8*	13.6	0.6
Nc1nonc1C(=O)NCCNCc1ccccc1OCc1ccccc1F	-0.6	9.5	-27.0	-5.8	13.7
Cc1ccc(-c2nc(CS(=O)(=O)CC(=O)N3CCCCCC3)c(C)o2)cc1	0.2	8.3	0.6	-1.8	13.8
Cc1ccc(C)c(C(=O)Cn2ncc(Cl)c(Cl)c2=O)c1	-11.0	1.5	-2.7	-6.0	-33.6
COc1cc(C(=O)OCCN2CCOCC2)cc(OC)c1OC	-1.3	13.5	-5.7	0.2	-20.8
Cc1cc2cc(CNC(=S)NC3CCCCC3)ccc2[nH]1	-2.3	10.9	5.0	-5.3	86.7*
Cc1cc(NC(=O)COC(=O)c2cccc(S(=O)(=O)N3CCOCC3)c2)no1	12.3	11.9	-4.4	-8.0	7.8
Oc1ccc(/C=N/N2CCN(C3c4ccccc4-c4ccccc43)CC2)c(O)c1	47.7*	25.9	-1.8	21.7	24.4
N#C/C(=C\c1ccncc1)c1nc2ccccc2[nH]1	-1.4	1.1	-5.5	-7.4	25.3
CN(CCc1ccccn1)C(=S)NC(=O)c1ccco1	-1.0	9.3	-4.8	-7.4	51.8*
O=C(CCn1c(=O)[nH]c2ccsc2c1=O)NCc1ccc(F)cc1	0.3	8.7	-0.9	-4.8	51.8*
Cn1c(=O)c2c(nc(SCCCC#N)n2Cc2c(F)cccc2Cl)n(C)c1=O	2.5	13.4	-6.5	-3.1	1.6
CCC(=O)Nc1ccc(NC(=O)CSc2nnnn2-c2ccc3c(c2)OCCO3)cc1	-1.5	7.4	-0.3	-0.4	13.5
CCCCOC1CC(c2ccc(OCc3ccc(OC)cc3)c(OC)c2)N(C)O1 (configuration not stated)	-3.5	4.1	-9.1	-7.3	16.8
O=C(c1cccc(COc2ccc(Cl)cc2Cl)c1)N1CCN(c2ccccn2)CC1	-6.2	-2.2	-6.0	-6.5	69.7*
COc1ccc(NCC(=O)Nc2cc(S(=O)(=O)N3CCOCC3)ccc2N2CCOCC2)c(OC)c1	41.9*	34.7	24.4	16.5	14.6
COc1cc2[nH]c(=S)n(CCN3CCOCC3)c(=O)c2cc1OC	8.4	-12.3	103.8*	13.0	19.2
Cc1noc(C)c1C(=O)OCC(=O)c1ccc[nH]1	0.3	2.5	6.8	0.9	-35.3
CC(Sc1nncn1C)C(=O)NCc1ccc2c(c1)OCO2 (configuration not stated)	31.7	27.9	26.9	77.2*	5.6
CC(=O)n1nc(-c2ccc(Cl)cc2)nc1NCc1ccco1	-12.0	14.9	1.2	46.9*	14.1
COC(=O)c1ccccc1NC(=O)CN(C)S(=O)(=O)c1ccc(OC)cc1	2.2	9.9	-3.2	1.2	19.6
SMILES	FXIa inh 1536	FXIIa inh	KLK5 inh	thrombin 1536	m-calpain inh
Cc1nn(-c2ccccc2)c(N2CCCC2)c1/C=N/NC(=O)c1cc(-c2cccs2)nc2ccccc12	-3.8	7.0	-11.9	-14.5	-106.4
Cc1ccc(S(=O)(=O)/N=C/N(C)C)cc1	7.0	7.3	-26.0	-9.7	1.9
COCCn1nnnc1CN(CCc1ccc(OC)c(OC)c1)Cc1cc2ccc(C)cc2[nH]c1=O	-0.2	7.5	-0.8	-1.4	12.2
CC(=O)Nc1ccc(S(=O)(=O)NNC(=O)COc2ccc(Cl)cc2Cl)cc1	43.9*	20.6	20.0	21.5	9.3
COc1ccc(N2CCN(S(=O)(=O)c3ccc(C(=O)NC4CCCC4)cc3)CC2)cc1	8.1	46.5*	6.1	-4.0	13.1
CCCc1nc2ccc(NC(=O)NCCC(=O)OCC)cc2c(=O)n1Cc1cccc(Cl)c1	9.3	5.7	-18.8	3.7	29.3
CC(=NCCCN(C)C)C1=C(O)c2ccccc2C1=O	-7.0	2.5	10.4	-4.3	15.2
Cc1cc(C(=O)CCl)c(C)n1CCc1ccc(Cl)cc1	1.5	7.5	.	-0.8	-14.6

Screening data as filed in PubChem.
